{"data": "Experimental data collected from several papers", "target": "Serine/threonine-protein kinase MARK1 (MARK1, Homo sapiens, UniProt Q9P0L2)", "note": "Lines come from different studies, so protocols differ."}
{"Compound": "COc1ncc2cc3ccccc3nc2c1C#N", "effect on": "cell-free assay", "technique": "competition with immobilised ligand", "tested at": "5 µM", "remaining binding": "65%"}
{"Compound": "COc1cnc(Nc2cccc(S(N)(=O)=O)c2)nc1N1CCN(c2ccccc2)CC1", "effect on": "binding", "technique": "competition with immobilised ligand", "tested at": "1 µM", "remaining binding": "100%"}
{"Compound": "Cc1cnc(Nc2ccc(C(=O)N3CCC(N4CCCC4)CC3)cc2)nc1-c1cc2ccccc2s1", "effect on": "binding", "technique": "competition with immobilised ligand", "tested at": "1 µM", "remaining binding": "22%"}
{"Compound": "CN(C)c1ncc(F)c(-c2cnn3ncccc23)n1", "effect on": "binding", "tested at": "1 µM", "remaining binding": "100%"}
{"Compound": "Cn1cc(Cl)c2c(Oc3c(F)cc(Nc4cc(Cl)nc(N)n4)cc3F)ccnc21", "effect on": "cell-free assay", "technique": "competition with immobilised ligand", "tested at": "0.1 µM", "remaining binding": "100%"}
{"Compound": "CCN1CCN(Cc2ccc(C(=O)Nc3ccc(C)c(Oc4ccc5c(c4)CC(=O)N5)c3)cc2C(F)(F)F)CC1", "effect on": "binding", "technique": "competition with immobilised ligand", "tested at": "1 µM", "remaining binding": "100%"}
{"Compound": "C[C@@H]1CCN(c2nccc(-c3cnn4ncccc34)n2)C1", "effect on": "binding", "tested at": "1 µM", "remaining binding": "100%"}
{"Compound": "O=C(NCCCN1CCOCC1)c1ccc(Nc2ncc(Cl)c(-c3ccc(Cl)s3)n2)cc1", "effect on": "binding", "technique": "competition with immobilised ligand", "tested at": "1 µM", "remaining binding": "25%"}
{"Compound": "Cn1nc(C(=O)NCc2ccc(C(=O)O)cc2)cc1-c1ccc2[nH]ccc2c1", "effect on": "cell-free assay", "technique": "competition with immobilised ligand", "tested at": "0.1 µM", "remaining binding": "100%"}
{"Compound": "N[C@H]1CCN(c2nccc(-c3cnn4ncccc34)n2)C1", "effect on": "binding", "tested at": "1 µM", "remaining binding": "100%"}
{"Compound": "O=C(NCC1CCOCC1)c1n[nH]cc1NC(=O)c1c(F)cccc1F", "effect on": "binding", "technique": "competition with immobilised ligand", "tested at": "1 µM", "remaining binding": "100%"}
{"Compound": "CC(C)(O)c1cncc(-c2nc3ccc(F)cc3n2C2CC2)c1", "effect on": "cell-free assay", "technique": "competition with immobilised ligand", "tested at": "1 µM", "remaining binding": "100%"}
{"Compound": "C=CC(=O)N1CCC(C(=O)NCC(=O)N2CCN(c3nc(-c4cnc(N)nc4C(F)F)nc(N4CCOCC4)n3)CC2)CC1", "effect on": "binding", "technique": "competition with immobilised ligand", "tested at": "1 µM", "remaining binding": "100%"}
{"Compound": "FC(F)(F)Oc1cccc(-c2cnc3ccc(-c4ccncc4)nn23)c1", "effect on": "cell-free assay", "technique": "competition with immobilised ligand", "tested at": "5 µM", "remaining binding": "79%"}
{"Compound": "COc1ccnn2ncc(-c3ccnc(N(C)C)n3)c12", "effect on": "binding", "tested at": "1 µM", "remaining binding": "97%"}
{"Compound": "O=C(c1ccc(Nc2nccc(-c3cc4ccccc4s3)n2)cc1)N1CCC(N2CCCC2)CC1", "effect on": "binding", "technique": "competition with immobilised ligand", "tested at": "1 µM", "remaining binding": "62%"}
{"Compound": "CN(CCCC(F)(F)F)c1nccc(-c2cnn3ncccc23)n1", "effect on": "binding", "tested at": "1 µM", "remaining binding": "100%"}
{"Compound": "CNCc1ccccc1-c1csc([C@H](C)Nc2nc(C)nc3cc(OC)c(OC)cc23)c1", "effect on": "cell-free assay", "technique": "competition with immobilised ligand", "tested at": "1 µM", "remaining binding": "100%"}
{"Compound": "F[C@@H]1CCN(c2nccc(-c3cnn4ncccc34)n2)C1", "effect on": "binding", "tested at": "1 µM", "remaining binding": "100%"}
{"Compound": "COc1ccc2cc(OCC3(C(=O)O)CN(C(=O)c4ccc(F)cc4)C3)ccc2c1", "effect on": "cell-free assay", "technique": "competition with immobilised ligand", "tested at": "1 µM", "remaining binding": "100%"}
{"Compound": "CN(C)c1nccc(-c2cnc3ncccn23)n1", "effect on": "binding", "tested at": "1 µM", "remaining binding": "80%"}
{"Compound": "CCS(=O)(=O)c1cc2cc(C[C@](O)(CC(C)(C)c3ccc(F)cc3C(N)=O)C(F)(F)F)[nH]c2cn1", "effect on": "cell-free assay", "technique": "competition with immobilised ligand", "tested at": "1 µM", "remaining binding": "100%"}
